This note sets out measurements from ChEMBL document CHEMBL1926506, “Benzenediol-berberine hybrids: multifunctional agents for Alzheimer's disease” (Bioorg Med Chem, 2011).

A word on the IC50: it is the concentration that gives 50% inhibition. What is called inhibition is the share of the control response that was lost under treatment.

Active and inactive are the calls of the source. The calls are words filed in the database; no cut-off is given here.

For one assay, the target named is Acetylcholinesterase (Electrophorus electricus, UniProt O42275). Put plainly: Inhibition of electric eel AChE using […] as substrate preincubated for 15 mins by Ellman's method. A general note: In Ellman's method for cholinesterases, released thiocholine reacts with DTNB.
In assay [1] the target is T1, Butyrylcholinesterase (Equus caballus, UniProt Q9N1N9). As to the kind of experiment: Inhibition of equine serum BuChE using butyrylthiocholine chloride as substrate preincubated for 15 mins by Ellman's method.
The nature of assay [2]: Selectivity ratio of IC50 for equine serum BuChE to IC50 for electric eel AChE. The method, boiled down:
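Ellman assay in 0.1 M KH₂PO₄/K₂HPO₄ buffer, pH 8.0, with electric eel AChE or equine serum BuChE (2.0 units/ml solutions) and DTNB. Compounds dissolved in DMSO, diluted in buffer, and preincubated with enzyme for 15 min at 37 °C before substrate was added. A412 was read at 1 min intervals at 37 °C. Ratio calculated as IC50(BuChE)/IC50(AChE).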

Assay [3] has as its target T1, Butyrylcholinesterase. Put plainly: Inhibition of equine serum BuChE using […] as substrate preincubated for 15 mins by Ellman's method.
A short description of assay [4]: Antioxidant activity assessed as trolox equivalent of […]-induced radical scavenging activity at 0.5 to 10 uM measured every 60 sec for 4 hrs by ORAC fluorescence assay relative to trolox. Format: functional. The method in brief: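 ORAC-FL in 75 mM phosphate buffer pH 7.4. Sample and fluorescein (300 nM final) preincubated 10 min at 37 °C, then AAPH added (12 mM final). Fluorescence read every 60 s for 4 h (ex 485, em 535 nm). Trolox standard 1–10 µM final; samples 0.5–10 µM. Blank without antioxidant run each assay, curves normalized to it. Fourfold mixtures, at least four independent runs. Expressed as µM Trolox equivalent per µM compound.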

A short description of assay [5]: Inhibition of self-mediated amyloid beta (1 to 42) aggregation at 20 uM after 48 hrs by thioflavin T fluorescence assay. The method in brief:
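HFIP-pretreated Abeta1-42 resolubilized in 50 mM phosphate buffer pH 7.4, then incubated at 37 °C for 48 h (final peptide 50 µM) with or without compound at 20 µM. Samples diluted into 50 mM glycine-NaOH pH 8.0 containing thioflavin T. Fluorescence scanned 300 s (ex 450, em 485 nm). Plateau values averaged after subtracting thioflavin T background.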

Assay [6] concerns the target Acetylcholinesterase (Electrophorus electricus) (UniProt O42275). Put plainly: Mixed type inhibition of electric eel AChE using acetylcholine chloride as substrate by Lineweaver-Burk reciprocal plot analysis. The method in brief:
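Enzyme in 0.1 M potassium phosphate pH 8.0 with DTNB. Compound preincubated with enzyme at 37 °C for 15 min, then acetylcholine substrate added. Absorbance read at 412 nm. Reciprocal plots of 1/V versus 1/[S]. Slopes replotted against inhibitor concentration by weighted analysis. Ki taken as the replot intercept divided by the replot slope.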

T1 sequence (Q9N1N9 whole entry): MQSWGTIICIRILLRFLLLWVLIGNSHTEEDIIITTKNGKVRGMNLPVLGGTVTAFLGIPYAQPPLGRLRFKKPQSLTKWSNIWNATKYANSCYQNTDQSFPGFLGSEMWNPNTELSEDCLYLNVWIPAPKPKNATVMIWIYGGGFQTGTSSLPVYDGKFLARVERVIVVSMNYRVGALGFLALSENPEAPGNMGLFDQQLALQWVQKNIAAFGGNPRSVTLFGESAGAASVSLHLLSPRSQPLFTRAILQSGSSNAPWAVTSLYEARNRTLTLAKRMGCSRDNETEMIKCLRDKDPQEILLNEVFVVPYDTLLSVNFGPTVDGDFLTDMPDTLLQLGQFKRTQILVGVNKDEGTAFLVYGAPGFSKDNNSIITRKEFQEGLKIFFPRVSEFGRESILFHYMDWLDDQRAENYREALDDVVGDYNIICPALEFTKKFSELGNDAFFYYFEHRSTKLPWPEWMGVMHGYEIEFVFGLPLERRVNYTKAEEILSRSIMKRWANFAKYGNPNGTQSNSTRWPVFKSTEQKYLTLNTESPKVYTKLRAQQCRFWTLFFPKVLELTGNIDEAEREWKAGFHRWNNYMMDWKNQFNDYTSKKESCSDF
Chain of Acetylcholinesterase (O42275 whole entry): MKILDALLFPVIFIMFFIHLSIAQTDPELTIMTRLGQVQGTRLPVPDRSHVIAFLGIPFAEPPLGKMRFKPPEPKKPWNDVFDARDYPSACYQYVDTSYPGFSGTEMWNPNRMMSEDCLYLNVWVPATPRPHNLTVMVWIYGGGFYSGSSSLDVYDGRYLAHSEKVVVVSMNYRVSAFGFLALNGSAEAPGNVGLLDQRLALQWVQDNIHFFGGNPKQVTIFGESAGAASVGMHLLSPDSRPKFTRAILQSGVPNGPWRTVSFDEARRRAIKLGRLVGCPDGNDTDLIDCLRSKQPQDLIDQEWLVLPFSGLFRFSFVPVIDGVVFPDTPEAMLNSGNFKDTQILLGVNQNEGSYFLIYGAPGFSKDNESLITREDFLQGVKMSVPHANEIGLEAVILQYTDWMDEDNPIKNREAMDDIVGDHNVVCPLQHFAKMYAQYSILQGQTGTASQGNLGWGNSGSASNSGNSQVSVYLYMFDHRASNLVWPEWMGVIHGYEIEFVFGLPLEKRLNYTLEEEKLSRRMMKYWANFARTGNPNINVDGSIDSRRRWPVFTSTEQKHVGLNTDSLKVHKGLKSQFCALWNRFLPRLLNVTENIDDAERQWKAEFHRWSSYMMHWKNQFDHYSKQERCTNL
Chain of Acetylcholinesterase (Electrophorus electricus) (O42275 24-633 limits assumed): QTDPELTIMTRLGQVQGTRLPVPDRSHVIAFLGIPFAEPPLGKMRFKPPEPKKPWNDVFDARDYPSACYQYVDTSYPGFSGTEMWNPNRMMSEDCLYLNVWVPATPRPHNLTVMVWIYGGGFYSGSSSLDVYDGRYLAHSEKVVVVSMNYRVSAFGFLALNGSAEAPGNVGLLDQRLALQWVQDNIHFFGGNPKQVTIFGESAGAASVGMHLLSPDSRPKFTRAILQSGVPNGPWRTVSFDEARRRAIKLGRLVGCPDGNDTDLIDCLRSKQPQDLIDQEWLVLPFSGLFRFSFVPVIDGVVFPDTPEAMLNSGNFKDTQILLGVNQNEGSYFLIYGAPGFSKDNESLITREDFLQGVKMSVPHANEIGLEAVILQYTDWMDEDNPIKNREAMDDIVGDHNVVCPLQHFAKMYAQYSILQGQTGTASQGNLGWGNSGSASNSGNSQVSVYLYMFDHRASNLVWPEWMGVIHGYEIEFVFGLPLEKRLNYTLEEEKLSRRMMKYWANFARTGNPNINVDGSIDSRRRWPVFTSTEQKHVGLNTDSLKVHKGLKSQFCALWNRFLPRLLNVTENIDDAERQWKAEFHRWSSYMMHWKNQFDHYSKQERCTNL

Turning to `COc1cc(/C=C/C(=O)OCCCOc2c(OC)ccc3cc4[n+](cc23)CCc2cc3c(cc2-4)OCO3)ccc1O`, the IC50 on Acetylcholinesterase was determined as 3.21 µM; against Butyrylcholinesterase [1], 2.4 µM; at Butyrylcholinesterase [3] it was 2.25 µM. Moreover, the Ratio IC50 in assay [2] stood at 0.75. The Ratio in assay [4] is 3.43. In assay [5], this compound showed an inhibition of 75.8%.

Turning to `COc1ccc2cc3[n+](cc2c1OCCC(=O)NCCc1c[nH]c2ccc(C)cc12)CCc1cc2c(cc1-3)OCO2`, the IC50 on Acetylcholinesterase stood at 1.42 µM; against Butyrylcholinesterase [1], 1.96 µM; at Butyrylcholinesterase [3], 1.79 µM. Besides, the Ratio IC50 in assay [2] is 1.39. Further, the Ratio in assay [4] came to 3.11. Moreover, the inhibition in assay [5] was found to be 75.8%.

`COc1cc(/C=C/C(=O)O)ccc1O` [FERULATE] came in with a concentration for half-maximal inhibition (IC50) against Acetylcholinesterase greater than 100 µM. Besides, the Ratio in assay [4] came to 3.13. This compound also came in with an inhibition in assay [5] of 6.1%.

Consider `COc1ccc2cc3[n+](cc2c1OCCCCOc1cccc(O)c1)CCc1cc2c(cc1-3)OCO2`, for which the concentration for half-maximal inhibition (IC50) amounted to 0.547 µM on Acetylcholinesterase, 2.4 µM on Butyrylcholinesterase [1] and 1.92 µM on Butyrylcholinesterase [3]. The Ratio IC50 in assay [2] came to 4.39. Further, the Ratio in assay [4] turned out to be 5.3. The same compound gave an inhibition in assay [5] of 72.8%.

Regarding `COc1ccc2cc3[n+](cc2c1OCCC(=O)NCCc1c[nH]c2ccccc12)CCc1cc2c(cc1-3)OCO2`, the IC50 worked out at 1.11 µM at Acetylcholinesterase, 1.64 µM against Butyrylcholinesterase [1] and 1.46 µM against Butyrylcholinesterase [3]. For the same compound, the Ratio in assay [4] amounted to 3.78. This compound also came in with an inhibition in assay [5] of 82.8%.

As to `COc1ccc2[nH]cc(CCNC(=O)CCOc3c(OC)ccc4cc5[n+](cc34)CCc3cc4c(cc3-5)OCO4)c2c1`, the IC50 at Acetylcholinesterase worked out at 1.44 µM; against Butyrylcholinesterase [1], 2.72 µM; on Butyrylcholinesterase [3], 2.49 µM. The Ratio IC50 in assay [2] is 1.88. Besides, in assay [4], the Ratio is 3.61. In addition, the inhibition in assay [5] was 79.5%.

For `COc1ccc2cc3[n+](cc2c1OCCCOc1ccccc1O)CCc1cc2c(cc1-3)OCO2`, the half-inhibitory concentration (IC50) on Acetylcholinesterase is 0.49 µM; on Butyrylcholinesterase [1], 1.74 µM; against Butyrylcholinesterase [3], 1.3 µM. In assay [2], the Ratio IC50 came to 3.55. For the same compound, the Ratio in assay [4] was 3.41. Moreover, the inhibition in assay [5] is 83.5%.

On to `COc1ccc2cc3[n+](cc2c1OCCCCOc1ccccc1)CCc1cc2c(cc1-3)OCO2`, for which, in assay [5], the inhibition worked out at 57.4%.

On to `COc1ccc2cc3[n+](cc2c1OCCCCOc1ccccc1O)CCc1cc2c(cc1-3)OCO2`, for which the IC50 at Acetylcholinesterase is 0.123 µM; at Butyrylcholinesterase [1], 2.09 µM; against Butyrylcholinesterase [3] it was 1.74 µM. Moreover, the Ratio IC50 in assay [2] was determined as 17. In addition, the Ratio in assay [4] is 3.54. In assay [5], this compound had an inhibition of 84.5%. Further, the inhibition result in assay [6] was “Active”.

As to `COc1ccc2cc3[n+](cc2c1OCCCCOc1ccc(O)cc1)CCc1cc2c(cc1-3)OCO2`, the IC50 on Acetylcholinesterase was found to be 0.304 µM; against Butyrylcholinesterase [1], 1.04 µM; against Butyrylcholinesterase [3], 0.95 µM. Moreover, the Ratio IC50 in assay [2] was 3.42. Also, the Ratio in assay [4] came out at 6.45. Moreover, the inhibition in assay [5] amounted to 86.6%.

Take `COc1ccc2[nH]cc(CCNC(C)=O)c2c1`: the Ratio in assay [4] worked out at 2.3.

Consider `COc1ccc2cc3[n+](cc2c1OCCCOc1ccc(O)cc1)CCc1cc2c(cc1-3)OCO2`, for which the IC50 at Acetylcholinesterase turned out to be 0.46 µM; against Butyrylcholinesterase [1] it was 2.06 µM; against Butyrylcholinesterase [3], 1.66 µM. In assay [2], the Ratio IC50 worked out at 4.48. For the same compound, in assay [4], the Ratio was determined as 9.54. For the same compound, in assay [5], the inhibition was found to be 92%.

Regarding `COc1ccc2cc3[n+](cc2c1OC)CCc1cc2c(cc1-3)OCO2`, the inhibition in assay [5] was determined as 36.3%.

Consider `COc1ccc2cc3[n+](cc2c1OCCCOc1cccc(O)c1)CCc1cc2c(cc1-3)OCO2`, for which the IC50 stood at 0.628 µM on Acetylcholinesterase, 1.13 µM at Butyrylcholinesterase [1] and 0.898 µM against Butyrylcholinesterase [3]. The Ratio IC50 in assay [2] was found to be 1.8. Further, the Ratio in assay [4] was 5.31. This compound had an inhibition in assay [5] of 85.9%.
